The text below walks through data of ChEMBL document CHEMBL1138004, “Small molecule antagonists of the CCR2b receptor. Part 2: Discovery process and initial structure-activity relationships of diamine derivatives” (Bioorg Med Chem Lett, 2004).

For orientation: IC50 means the point on the concentration scale where inhibition reaches its midpoint. Read a high IC50 as a need for much substance. The term inhibition denotes the percentage by which the read-out fell short of the control.

The target of the first test is T1, C-C chemokine receptor type 2 (Homo sapiens, UniProt P41597). Briefly: Inhibition of [125I]MCP-1 binding to Chemokine receptor 2B; not active.
Conditions: not given; call rule not given here
Put shortly:
(§1)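 Radioligand binding with THP-1 cells as the receptor source and human 125I-MCP-1 as the tracer. Inhibition of tracer binding by test compounds was measured.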
Target sequence in this assay (P41597 whole entry): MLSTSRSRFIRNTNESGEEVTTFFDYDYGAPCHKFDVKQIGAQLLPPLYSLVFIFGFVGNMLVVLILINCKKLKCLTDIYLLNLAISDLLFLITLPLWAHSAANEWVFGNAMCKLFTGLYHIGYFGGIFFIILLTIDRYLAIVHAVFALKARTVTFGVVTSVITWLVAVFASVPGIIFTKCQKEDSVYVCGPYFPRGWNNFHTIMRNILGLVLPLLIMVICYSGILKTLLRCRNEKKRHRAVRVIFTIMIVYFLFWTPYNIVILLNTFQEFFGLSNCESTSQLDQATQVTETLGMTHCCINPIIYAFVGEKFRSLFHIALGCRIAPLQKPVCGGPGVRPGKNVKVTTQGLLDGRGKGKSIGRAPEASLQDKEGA
Take `O=C(CNC(=O)c1ccccc1)NC1CCCN(Cc2ccc(Cl)cc2)C1` (stereo not given): the IC50 result is recorded as “Not Active”.

The target of a further test is T1, C-C chemokine receptor type 2. To be noted: 10 uM.
Target sequence in this assay (P41597 whole entry, looked up): as the sequence (P41597 whole entry) above
The compound `O=C(CNC(=O)c1cccc(C(F)(F)F)c1)N[C@@H]1CCN(Cc2ccc(Cl)cc2)C1` yielded an inhibition of 49%.

Another test shares this target. Briefly: Concentration required to inhibit [125I]MCP-1 binding to Chemokine receptor 2B.
Conditions: not given
Put shortly: as §1
Target sequence in this assay (P41597 whole entry): as above
Compound `O=C(CNC(=O)c1cccc(C(F)(F)F)c1)NCC1CCN(Cc2ccc(Cl)cc2)CC1` yielded an IC50 of 0.7 µM.

As for `Cc1csc(C(=O)NNC(=O)CNC2CCN(Cc3ccc(Cl)cc3)C2)c1` (stereo not given), the IC50 was 41 µM. As for `O=C(CNC(=O)c1ccccc1)NCC1CCCN1Cc1ccc(Cl)cc1` (stereo not given), the IC50 stood at 66 µM. On to `Cc1csc(C(=O)NNC(=O)CN2CCC(NCc3ccc(Cl)cc3)C2)c1` (stereo not given), for which the IC50 was 7.8 µM.

Consider `O=C(CNC(=O)c1cccc(C(F)(F)F)c1)N[C@@H]1CCN(Cc2ccc(Cl)cc2)C1`, for which the half-inhibitory concentration (IC50) worked out at 0.18 µM. `O=C(CCNC(=O)c1ccccc1)NCC1CCN(Cc2ccc(Cl)cc2)CC1` had an IC50 of 64 µM. Same read-out and setting: the value for `Cc1csc(C(=O)NNC(=O)CNC2CCN(CCC(c3ccccc3)c3ccccc3)C2)c1` (stereo not given) was 33 µM; that for `O=C(CNC(=O)c1cccc(C(F)(F)F)c1)NC1CCN(Cc2ccc(Cl)cc2)C1` (stereo not given) was 0.37 µM.

With `O=C(CNC(=O)c1cccc(C(F)(F)F)c1)NC[C@@H]1CCCN1Cc1ccc(Cl)cc1`, the IC50 stood at 3.1 µM. `O=C(CNC(=O)c1cccc(C(F)(F)F)c1)N[C@H]1CCN(Cc2ccc(Cl)cc2)C1`: the IC50 came to 1.2 µM. This IC50 is about 2.6-fold lower than that of the compound before.

Compound `O=C(CNC(=O)c1ccccc1)NC1CCN(Cc2ccc(Cl)cc2)C1` (stereo not given) registered an IC50 of 42 µM. The same measure, in the same setting: the result for `Cc1csc(C(=O)NNC(=O)CN2CCC(NCCC(c3ccccc3)c3ccccc3)C2)c1` (stereo not given) reads 17 µM; that for `O=C(CCNC(=O)c1ccccc1)NC1CCCN(Cc2ccc(Cl)cc2)C1` (stereo not given), 74 µM; that for `Cc1cccc(C(=O)NCC(=O)NCC2CCCN2Cc2ccc(Cl)cc2)c1` (stereo not given), 14 µM. Compound `O=C(CCNC(=O)c1ccccc1)NCC1CCCN1Cc1ccc(Cl)cc1` (stereo not given) had an IC50 of 40 µM. For the compound `Cc1cccc(C(=O)NCC(=O)NC2CCN(Cc3ccc(Cl)cc3)C2)c1` (stereo not given), the IC50 is 6.9 µM. The same measure, in the same setting: the result for `O=C(CCCC(=O)c1ccccc1)NC1CCCN(Cc2ccc(Cl)cc2)C1` (stereo not given) reads 87 µM. The same measure, in the same setting: the result for `O=C(CCCC(=O)c1ccccc1)NCC1CCCN1Cc1ccc(Cl)cc1` (stereo not given) reads 19 µM. As to `O=C(CNC(=O)c1cccc(C(F)(F)F)c1)NC[C@H]1CCCN1Cc1ccc(Cl)cc1`, the IC50 worked out at 0.57 µM. Against the preceding compound, the IC50 is about 33-fold lower. In turn, `O=C(CCCC(=O)c1ccccc1)NCC1CCN(Cc2ccc(Cl)cc2)CC1` had an IC50 of 50 µM.

For `O=C(CNC(=O)c1ccccc1)NCC1CCN(Cc2ccc(Cl)cc2)CC1`, the IC50 amounted to 11 µM. Still for that read-out and setting: the result for `Cc1csc(C(=O)NNC(=O)CN2CCCC2CNCCC(c2ccccc2)c2ccccc2)c1` (stereo not given) reads 26 µM; that for `O=C(CCCC(=O)c1ccccc1)NC1CCN(Cc2ccc(Cl)cc2)C1` (stereo not given), 11 µM; that for `O=C(CNC(=O)c1cccc(C(F)(F)F)c1)NC1CCCN(Cc2ccc(Cl)cc2)C1` (stereo not given), 0.66 µM. Compound `O=C(CCNC(=O)c1ccccc1)NC1CCN(Cc2ccc(Cl)cc2)C1` (stereo not given) displayed an IC50 of 22 µM.

With `O=C(CNC(=O)c1cccc(C(F)(F)F)c1)NCC1CCCN1Cc1ccc(Cl)cc1` (stereo not given), the IC50 worked out at 2.3 µM. The compound `Cc1cccc(C(=O)NCC(=O)NC2CCCN(Cc3ccc(Cl)cc3)C2)c1` (stereo not given) displayed a 50% inhibitory concentration (IC50) of 17 µM.

For `Cc1cccc(C(=O)NCC(=O)NCC2CCN(Cc3ccc(Cl)cc3)CC2)c1`, the IC50 was 5.5 µM.
